Data set [1] can be described thus: Drug metabolism assessed as nitric oxide release in presence of bovine plasma at 200 uM measured after 1 hr by Griess reagent based assay. To be noted: cattle. Format: ADME, cell-free, Bos taurus.
In data set [2] the test system is Cortical neurone. Kind of data set: Neuroprotective activity against in OGD/R-induced Sprague-Dawley rat cortical neuron injury assessed as cell viability pretreated at 1.8 uM for 24 hrs followed by subjected to OGD for 2 hrs measured after 24 hrs under normoxic condition. In kind it is functional, tissue-based. The gist of the method:
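Cortical neurons were isolated from SD rat cortex by enzymatic digestion, plated on poly-lysine in 10% FBS DMEM, and pretreated 24 h at 1.8 μM in basal medium with 2% B27. OGD was run in glucose/FBS-free DMEM under 1% O₂, followed by 24 h reoxygenation in 10% FBS DMEM. Viability was read by MTT; apoptosis was also assessed. Three independent experiments.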

Data set [3] in a line: Photostability of the compound under light at 200 uM measured after 24 hrs by HPLC analysis. Format: physicochemical.
Data set [4] can be described thus: Stability of the compound under dark condition at 200 uM measured after 24 hrs by HPLC analysis. Format: physicochemical.
Data set [5] in a line: Stability of the compound in pH 7.4 saline assessed as half life at 200 uM measured after 24 hrs by HPLC analysis. To be noted: saline pH 7.4, pH 7.4. In kind it is physicochemical.
Data set [6] is described as follows: Stability of the compound in rat plasma assessed as half life at 200 uM measured after 24 hrs by HPLC analysis. In kind it is ADME, cell-free.
Data set [7] is described as follows: GSH reactivity assessed as reaction rate measured at 1 equiv of GSH upto 24 hrs by HPLC analysis. Format: ADME.
The nature of data set [8]: GSH reactivity assessed as reaction rate measured at 8 equiv of GSH upto 24 hrs by HPLC analysis. Format: ADME.
Data set [9] is described as follows: Lipo-hydro partition coefficient, logP of compound. In kind it is physicochemical. To be noted: octanol/water.
For data set [10], the system named is Cortical neurone. Nature of the data set: Neuroprotective activity against in OGD/R-induced rat cortical neuron cytotoxicity assessed as decrease in cell viability pretreated at 1.8 uM for 24 hrs followed by subjected to OGD for 2 hrs measured after 24 hrs under normoxic condition by MTT assay. Format: functional, tissue-based. The gist of the method: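 Primary rat cortical neurons from enzymatically digested cortex, plated on poly-lysine in DMEM/10% FBS for 4 h. Pretreated 24 h in neuron basal medium with 2% B27, then glucose/FBS-free DMEM at 1% O2. Returned to 10% FBS DMEM under normoxia for 24 h. Viability by MTT; three independent experiments, mean SD.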

Data set [11] deals with Cortical neurone. Nature of the data set: Induction of HO-1 mRNA transcript level in OGD/R-induced rat primary cortical neuron pretreated at 1.8 uM for 24 hrs followed by subjected to OGD for 2 hrs measured after 24 hrs under normoxic condition by RT-qPCR analysis. Format: functional, tissue-based. Put shortly:
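Primary rat cortical neurons were pretreated with 1.8 μM compound for 24 h, given 2 h OGD, then 24 h normoxic culture. Nrf2, HO-1 and NQO1 mRNA were measured by RT-qPCR. Cytoplasmic and nuclear protein (30 μg/lane) were blotted for Nrf2, with lamin A and β-actin as references, and quantified by densitometry as the nuclear:cytoplasmic ratio. Three independent experiments, mean ± SD.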

Data set [12] concerns Cortical neurone. Nature of the data set: Neuroprotective activity against in OGD/R-induced rat cortical neuron cytotoxicity assessed as activation of NO/cGMP/PKG pathway by measuring increase in cGMP level pretreated at 1.8 uM for 24 hrs followed by subjected to OGD for 2 hrs measured after 24 hrs under normoxic condition by ELISA. In kind it is functional, tissue-based.

Data set [13] relates to Rattus norvegicus. Nature of the data set: Neuroprotective activity against middle cerebral artery occlusion-induced ischemia-reperfusion injury Sprague-Dawley rat model assessed as decrease in neurologic deficit scores at 95 to 9500 microg/kg, iv pretreated for 2 hrs followed by reperfusion measured after 24 hrs. In kind it is functional, organism-based. To be noted: dose 95-9500 µg/kg. Put shortly:
(§1)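 Male SD rats (N = 8/group) were dosed iv at 95, 950 or 9500 μg/kg 2 h before 2 h MCAO (nylon suture, chloral hydrate anesthesia), then reperfused. Where used, PTIO 1 mg/kg iv was given 30 min before compound. At 24 h, blinded assessment covered Longa deficit score, TTC-stained 2 mm sections (infarct area/whole area), and edema by wet/dry weight.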

In data set [14] the test system is Rattus norvegicus. Kind of data set: Neuroprotective activity against middle cerebral artery occlusion-induced ischemia-reperfusion injury Sprague-Dawley rat model assessed as decrease in cerebral edema degree at 950 microg/kg, iv pretreated for 2 hrs followed by reperfusion measured after 24 hrs in presence of PTIO. Format: functional, organism-based. Conditions: dose 950.0 µg/kg. Put shortly: as §1

The nature of data set [15]: Toxicity in Sprague-Dawley rat assessed as effect on blood pressure at 950 microg/kg, iv measured upto 24 hrs. In kind it is organism-based. To be noted: in vivo, 0.95 mg/kg, dose 950 µg/kg. Put shortly: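 Male Sprague-Dawley rats (12 weeks, 200−220 g, SPF housing, free chow and water) received a single iv tail-vein injection of test compound or vehicle control, n = 3 per group, followed by blood pressure measurement.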

For data set [16], the system named is Rattus norvegicus. Kind of data set: Neuroprotective activity against middle cerebral artery occlusion-induced ischemia-reperfusion injury Sprague-Dawley rat model assessed as decrease in brain infarct volume at 95 to 9500 microg/kg, iv treated immediately reperfusion measured after 24 hrs. In kind it is functional, organism-based. Conditions: dose 95-9500 µg/kg. The gist of the method:
(§2)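 Male SD rats (12 weeks, 200–220 g; N = 8/group) underwent MCAO under […] (350 mg/kg) using a nylon intraluminal suture for 2 h, then reperfusion. Compound (95, 950 or 9500 μg/kg) was given iv immediately after reperfusion; where used, PTIO 1 mg/kg iv was given 30 min before. At 24 h, blinded scoring covered Longa neurological deficit, TTC infarct area/whole area, and edema from wet/dry brain weight (105 °C, 24 h).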

Data set [17] relates to Rattus norvegicus. Kind of data set: Neuroprotective activity against middle cerebral artery occlusion-induced ischemia-reperfusion injury Sprague-Dawley rat model assessed as decrease in cerebral edema degree at 95 to 9500 microg/kg, iv treated immediately reperfusion measured after 24 hrs. In kind it is functional, organism-based. To be noted: dose 95-9500 µg/kg. The gist of the method:
as §2

Data set [18] relates to Rattus norvegicus. Nature of the data set: Neuroprotective activity against middle cerebral artery occlusion-induced ischemia-reperfusion injury Sprague-Dawley rat model assessed as decrease in neurologic deficit scores at 95 to 9500 microg/kg, iv treated immediately reperfusion measured after 24 hrs. Conditions: dose 95-9500 µg/kg. In kind it is functional, organism-based. The gist of the method: as §2

The subject of data set [19] is Rattus norvegicus. Kind of data set: Neuroprotective activity against middle cerebral artery occlusion-induced ischemia-reperfusion injury Sprague-Dawley rat model assessed as decrease in cerebral edema degree at 95 to 9500 microg/kg, iv treated immediately reperfusion in presence of PTIO measured after 24 hrs. In kind it is functional, organism-based. To be noted: dose 95-9500 µg/kg. Put shortly: as §2

In data set [20] the test system is HUVEC. Nature of the data set: Angiogenesis activity in HUVEC cells assessed as increase in tube formation at 1.8 uM measured after 8 hrs by inverted microscopy. In kind it is functional, cell-based. To be noted: Homo sapiens. The gist of the method: (§3)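 Early-passage HUVECs (passages 2–6), grown in DMEM with 10% FBS, glutamine, pyruvate and antibiotics, were seeded at 8 × 10⁴ cells/well on Matrigel. They were exposed to vehicle or compound for 8 h at 37 °C, 5% CO₂. Tubes were counted under an inverted microscope.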

The subject of data set [21] is HUVEC. Nature of the data set: Angiogenesis activity in HUVEC cells assessed as increase in tube formation at 1.8 uM measured after 8 hrs in presence of NS2028 by inverted microscopy. In kind it is functional, cell-based. Conditions: Homo sapiens. Put shortly:
as §3

The test system of data set [22] is Rattus norvegicus. Kind of data set: Neuroprotective activity against middle cerebral artery occlusion-induced ischemia-reperfusion injury Sprague-Dawley rat model assessed as increase in CD31 expression in cerebral ischemic penumbra at 95 to 950 microg/kg, iv treated immediately reperfusion measured after 24 hrs in presence of PTIO by immunofluoresence assay. Format: functional, organism-based. Conditions: dose 95-950 µg/kg.

In data set [23] the test system is Rattus norvegicus. Kind of data set: Neuroprotective activity against middle cerebral artery occlusion-induced ischemia-reperfusion injury Sprague-Dawley rat model assessed as increase in Ki67+ cells in cerebral ischemic penumbra at 95 to 950 microg/kg, iv treated immediately reperfusion measured after 24 hrs in presence of PTIO by immunofluoresence assay. Format: functional, organism-based. To be noted: dose 95-950 µg/kg.

The source made the active and inactive calls. The calls are words filed in the database; no cut-off is given here.

Consider `O=C(/C(=C/c1ccccc1)C[N+](=O)[O-])c1ccccc1`, for which the Drug metabolism result in [1] is “Metabolite_Detected”. For the same molecule, the outcome in the data set with Cortical neurone [2], in the data set with Cortical neurone [10], in the data set on Cortical neurone [11], in the data set with Cortical neurone [12], with Rattus norvegicus [13] and in the data set on Rattus norvegicus [16] was Active. For the same molecule, the outcome with Rattus norvegicus [17], in the data set with Rattus norvegicus [18] and with HUVEC [20] was Active. For the same molecule, the Stability entry in data set [3] and in [4] was “Stable” throughout. Further, the half-life at 200 µM is 2310 min in data set [5] and 318 min in data set [6]. Also, the figures for the Activity in [7], in [8] and in data set [15] were 0.0214 h⁻¹, 0.0363 h⁻¹ and “Non-Toxic”, respectively. Besides, the logP in [9] was determined as 0.54. The outcome with Rattus norvegicus [14], with Rattus norvegicus [19], in the data set on HUVEC [21], with Rattus norvegicus [22] and in the data set with Rattus norvegicus [23] was inactive.

(Values after ChEMBL document CHEMBL5029154, “Design, Synthesis, and Biological Evaluation of Organic Nitrite (NO2-) Donors as Potential Anticerebral Ischemia Agents” (J Med Chem, 2021).)
